Mac1 fbg enh: enhancers of CD11b/CD18 adhesion to fibrinogen, primary screen, K562 cells, luminescence; Integrin beta-2 (Homo sapiens) + Integrin alpha-M (Homo sapiens), P05107+P11215; ATPlite luminescence; activation, % at 10 µM; 0.07% of 93,000 active; AID 1499, 2009;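 active = 10 µM primary screen giving 50% or more activity, confirmed by 40% or more on retest at that dose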
SF-1 act: activators of human SF-1, primary screen, cell-based, CHO-K1, Gal4-SF-1 LBD, luciferase luminescence. CHO-K1 Gal4-SF-1 LBD luciferase reporter; % increase over DMSO SF-1-specific signal. activation, % at 10 µM. 1.9% of 65,000 active;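 active = activation above the mean activation of all tested compounds plus 3 SD, cut at about 50% in these data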
Target sequence (Q13285 whole entry, looked up, the tested form may be a part): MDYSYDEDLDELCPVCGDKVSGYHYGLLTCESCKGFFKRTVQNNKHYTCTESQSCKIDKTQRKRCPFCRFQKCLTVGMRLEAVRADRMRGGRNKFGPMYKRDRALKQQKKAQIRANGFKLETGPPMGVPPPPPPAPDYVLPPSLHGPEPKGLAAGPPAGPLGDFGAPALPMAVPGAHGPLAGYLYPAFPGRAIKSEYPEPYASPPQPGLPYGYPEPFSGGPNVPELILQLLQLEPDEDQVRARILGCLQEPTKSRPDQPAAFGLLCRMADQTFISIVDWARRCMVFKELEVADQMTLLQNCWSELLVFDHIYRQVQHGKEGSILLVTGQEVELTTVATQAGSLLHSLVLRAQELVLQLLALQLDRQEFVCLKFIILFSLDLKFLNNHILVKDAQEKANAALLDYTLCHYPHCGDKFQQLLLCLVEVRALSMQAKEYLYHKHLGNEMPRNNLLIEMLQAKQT
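Compound – one dose, 10 µM compound, 1% DMSO · Test system – transient Gal4-SF-1 LBD reporter, CHO-K1 · Input – 4,000 cells in each well · Read-out basis – percent activation relative to DMSO median and mock-transfected background · Replicates – single measurement per compound · Technique – steady-glow luciferase luminescence, read after 15 min reagent incubation · Timing – 20 h compound treatment, 37 °C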
MT1-MMP txn act: MT1-MMP promoter reporter activation – cell-based, luciferase luminescence, primary screen. HT1080 MT1-MMP promoter luciferase reporter, overnight; active compounds read high. activation factor at 10 µM. 0.16% of 86,000 active;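 active = activation factor of at least 2 for MT1-MMP transcription at 10 µM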
Calb biofilm kill: clotrimazole potentiators killing Candida biofilms, primary screen, with clotrimazole, Alamar Blue; 0.14% of 85,000 active; inhibition, % at 6 µM; C. albicans biofilm + clotrimazole; AID 834, 2007;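 active = inhibition above 20%; inactive = inhibition below 20%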;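 also: preformed 24 hr biofilms exposed to compound for 48 hr; 0% = biofilm without compound and 100% = blank killed by clotrimazole plus chlorhexidine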
RORA act: activators of orphan receptor RORA, primary screen, cell-based, luminescence. Nuclear receptor ROR-alpha (Homo sapiens), P35398. CHO-K1 Gal4-RORA LBD luciferase reporter; percent increase over mock-subtracted basal signal. activation, % at 10 µM. 1.5% of 65,000 active;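 active = activation above the mean of all tested compounds plus 3 SD, cut at about 49% in these data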;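 also: 0% = DMSO-treated RORA cells and 100% = added signal equal to DMSO minus mock-transfected cells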
CD11b adhes inh: inhibitors of CD11b/CD18 adhesion to fibrinogen, primary screen, K562 cells, luminescence | inhibition, % at 10 µM | ATPlite luminescence; Mn2+ added to activate the integrin | 0.54% of 93,000 active | Integrin beta-2 (Homo sapiens) + Integrin alpha-M (Homo sapiens), P05107+P11215;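 active = primary inhibition of 50% or more at 10 µM, then 40% or more on retest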
* hit, by the source's call; · = no result shown. Sampled rows, rich in hits. Any-hit rate of the full collection: about 2.2%.

SMILES	Mac1 fbg enh	SF-1 act	MT1-MMP txn act	Calb biofilm kill	RORA act	CD11b adhes inh
Cc1ccc2nc(-c3cccc(NC(=O)c4ccc5c(c4)OCCO5)c3)oc2c1	0	55*	1.4	6	42	7
C/C(N)=C(/C#N)C(=O)CSc1nnc(Nc2cccc(C)c2)s1	·	69*	1.6	-5	36	·
O=C(COC(=O)c1cccc(S(=O)(=O)N2CCc3ccccc32)c1)Nc1ccc(Cl)cn1	16	·	·	·	·	7
Cc1ccc(OCC(=O)N2CCCCC2)c(Br)c1	2	57*	1.3	7	54*	-12
CC(C)CC(=O)Nc1ccc(-c2cn3ccsc3n2)cc1	-2	52*	0.6	2	52*	46
Cc1ccc2[nH]c(O)c(N=NC(=O)C3CC3c3ccccc3)c2c1Br (stereo not given)	26	·	·	·	·	-14
COC(=O)c1cc(-c2ccccc2)n(CCNC(=O)CCCCCN2C(=O)NC(c3ccc(-c4ccccc4)cc3)C(C(=O)OCc3ccccc3)=C2C)c1C (stereo not given)	·	·	1.2	·	·	·
CCN1CCN(Cc2ccc(OCc3ccccc3)cc2)CC1	7	57*	1	4	47	-44
Cn1c(CSc2ccccc2)c(C#N)c2ccccc21	0	27	1.7	-4	61*	26
Clc1ccc(-n2ncc3c(NCCCn4ccnc4)ncnc32)cc1	-1	47	1.8	8	12	5
CCOC(=O)c1sc2nc(NC(=O)c3cccs3)sc2c1C	·	48	1.3	·	60*	·
CCCOc1cccc(C2C(C(=O)c3ccc(C)o3)=C(O)C(=O)N2CCCN(C)C)c1 (stereo not given)	·	-4	1.2	5	-16	·
O=C1NC(c2ccccc2)(C(F)(F)F)C(=O)N1Cc1cccnc1 (stereo not given)	-2	5	1	3	9	22
O=C(Nc1nccs1)c1ccc(Br)o1	·	65*	1.5	1	24	·
CCOC(=O)c1c(C)[nH]c(C(=O)COC(=O)CSCC(=O)N(CC)CC)c1C	-3	0	1.2	-1	-3	2
CCN(CC)C(=O)CCCOc1ccc(Cl)cc1Cl	4	11	1.4	·	54*	-4
CCOc1ccccc1-c1nc(-c2ccc(C)nc2OC)no1	0	58*	1.2	·	36	-6
CC(CC(=O)c1cccs1)CC(=O)c1cccs1	1	74*	1.9	·	74*	1
O=c1oc(Nc2cccc(F)c2)nc2ccccc12	3	·	·	·	·	19
CCCCCCc1cc2cc(S(=O)(=O)c3ccc(F)c(Cl)c3)c(=O)oc2cc1O	-8	·	·	·	·	99
Cc1ccc2cc3cc(C(=O)N(C)C4CCCCC4)oc3nc2c1	·	77*	1.7	10	35	·
COc1ccc(CNC(=O)/C(C#N)=C2\N=C(NC(=O)c3cccs3)c3ccccc32)cc1	12	·	·	·	·	18
COCCn1c(C)cc(C2=NNC(=Nc3ccc(Cl)cc3Cl)SC2)c1C	82*	·	1.1	-3	·	14
CCOC(=O)c1cnn2c(C)cc(-c3ccccc3)nc12	1	65*	1.6	10	43	-30
CCOC(=O)N1CCN(c2ccc(O)cc2)CC1	-3	·	·	·	·	54*
SMILES	Mac1 fbg enh	SF-1 act	MT1-MMP txn act	Calb biofilm kill	RORA act	CD11b adhes inh
c1ccn2cc(CSc3nnc4ccccn34)nc2c1	4	58*	1.6	7	57*	-13
N#Cc1c(C(F)(F)F)cc(-c2cccc(Cl)c2)[nH]c1=O	-12	·	·	·	·	106*
Cc1cc(-c2ccccc2)nc(N2CCC(C(=O)NCc3ccccc3Cl)CC2)n1	·	·	1.3	9	·	·
CCc1cc(-c2[nH]ncc2-c2ccc3c(c2)OCO3)c(O)cc1O	-3	-10	0.7	9	-10	70*
Cc1ccc(NC(=O)CSCC(=O)N2c3ccccc3CCc3ccccc32)cc1	-2	·	·	·	·	6
COc1ccccc1N1CCN(C(=O)c2cc3c(s2)CCC3)CC1	70*	·	1.2	6	·	48
COc1ccc(NC(=O)NC23CC4CC(CC(C4)C2)C3)cc1OC	13	·	·	·	·	2
COc1ccc(OCC(=O)N/N=C(/C)Cc2ccccc2)cc1	1	·	·	·	·	-19
O=C(CSc1nnc(Cn2nnc3ccccc32)o1)N(Cc1ccc(F)cc1)c1ccccc1	-11	-33	1.1	-4	-71	102*
CC(C)(C)C(=O)Nc1ccc(-c2cn3ccsc3n2)cc1	-9	-33	0.2	3	-32	61*
CC(=O)Nc1nc(-c2ccccc2)ns1	·	·	1.6	5	·	·
Cc1ccc(C(=O)N/C(=C\c2ccc(Cl)cc2)C(=O)NCC2CCCO2)cc1 (stereo not given)	-4	·	·	·	·	4
C=CCNc1ncnc2c1[nH]c1ccccc12	-9	-18	1.2	5	1	29
O=C(OCc1cc(=O)n2cc(Br)ccc2n1)C1COc2ccccc2O1 (stereo not given)	-1	-5	1.1	10	-6	-2
N#Cc1nc(-c2ccc(OCc3ccccc3)cc2)oc1NCc1ccco1	1	1	1	8	-2	-2
COc1ccc(-n2c(C)cc(/C=N/Nc3nnc(C)n3N)c2C)cc1	3	·	·	·	·	-7
Cc1ccc(C(=O)Nc2nc(C(C)(C)C)cs2)s1	-4	·	1.7	-2	·	35
O=C(Nc1ccc2c(c1)OCO2)c1ccc(Br)s1	-3	49	·	·	69*	-9
O=C(N/N=C/c1cccc(Oc2ccccc2)c1)c1ccccc1Br	1	·	·	·	·	5
CCCC[C@@H]1C[C@H]1C(NC(=O)c1ccc(C(F)(F)F)cc1)c1ccc(C(=O)OC)cc1 (stereo not given in full)	·	·	1.2	·	·	·
CCOc1cc(N2CCOCC2)c(OCC)cc1NC(C)C(=O)N1CCC(C)CC1 (stereo not given)	4	·	·	·	·	2
Cc1c(-c2cccc(NC(=O)c3cccs3)c2)nc2ncccn12	0	·	·	·	·	8
CN(C)c1ccc(NC(=O)Nc2ccc3snnc3c2)cc1	-2	48	1.3	4	56*	-3
Fc1ccc(COc2ccc(/C=N/n3cnnc3)cc2)cc1	-4	7	1.3	9	12	1
O=C(Nc1ccc2c(c1)nc1n2CCSC1)c1ccccc1	·	19	0.6	10	-25	·
COCCCn1cnc2c(c1=O)c1nc3ccccc3nc1n2-c1ccccc1	-2	20	1	9	-31	-2
O=C(Nc1nc2c(ccc3ccccc32)s1)c1ccco1	·	63*	2.3*	·	59*	·
CN(C)c1nc(N)nc(-c2nc3ccccc3s2)n1	3	54*	1.8	6	11	-14

Assay outcomes deposited in PubChem BioAssay by several laboratories.
